Test results from ChEMBL document CHEMBL1148350, “Synthesis, biological activity, and three-dimensional quantitative structure-activity relationship model for a series of benzo[c]quinolizin-3-ones, nonsteroidal inhibitors of human steroid 5alpha-reductase 1” (J Med Chem, 2004).

Key:
[1] = biological target: T1, 3-oxo-5-alpha-steroid 4-dehydrogenase 1 (Homo sapiens, UniProt P18405); assay: Inhibitory concentration against human recombinant steroid 5-alpha-reductase type I in stably transfected chinese hamster ovary (CHO) 1827 cells using [3H]testosterone.
T1 sequence (P18405 whole entry): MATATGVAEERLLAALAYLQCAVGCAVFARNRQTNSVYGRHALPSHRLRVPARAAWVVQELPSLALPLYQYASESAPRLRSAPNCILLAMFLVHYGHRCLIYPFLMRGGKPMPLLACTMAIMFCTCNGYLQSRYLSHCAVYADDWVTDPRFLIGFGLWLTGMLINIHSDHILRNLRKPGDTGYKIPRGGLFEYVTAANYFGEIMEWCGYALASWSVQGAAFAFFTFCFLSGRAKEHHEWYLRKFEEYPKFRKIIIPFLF
Procedure, shortened: (§1)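 Intact stably transfected CHO 1827 cells expressing human recombinant 5αR-1 were incubated 30 min with [3H]-testosterone at its Km (2 μM) plus inhibitor over 10^-9–10^-5 M. IC50 was obtained by four-parameter logistic fit. Finasteride served as reference inhibitor across repeated assays.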

[2] = biological target: T1, 3-oxo-5-alpha-steroid 4-dehydrogenase 1; assay: Log of inhibitory concentration against human recombinant steroid 5-alpha-reductase type I in stably transfected chinese hamster ovary (CHO) 1827 cells using [3H]testosterone.; procedure, shortened: as §1
[3] = Partition coefficient (logP); assay type: physicochemical; settings: octanol/water
[4] = biological target: T2, 3-oxo-5-alpha-steroid 4-dehydrogenase 2 (Homo sapiens, UniProt P31213); assay: Inhibitory concentration against human recombinant steroid 5-alpha-reductase type 2 in stably transfected chinese hamster ovary 1827 cells using [3H]testosterone
T2 sequence (P31213 whole entry): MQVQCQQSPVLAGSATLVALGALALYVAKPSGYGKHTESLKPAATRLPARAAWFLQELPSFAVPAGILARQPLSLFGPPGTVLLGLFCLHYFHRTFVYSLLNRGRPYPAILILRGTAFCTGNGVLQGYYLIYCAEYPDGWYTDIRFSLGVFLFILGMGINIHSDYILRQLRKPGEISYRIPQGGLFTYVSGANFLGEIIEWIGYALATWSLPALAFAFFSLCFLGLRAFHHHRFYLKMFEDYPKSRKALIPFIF
Procedure, shortened: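 Intact stably transfected CHO 1827 cells incubated 30 min with [3H]testosterone at its Km concentration plus inhibitor over 10^-9–10^-5 M. IC50 fitted by four-parameter logistic equation. Finasteride run as reference inhibitor to check interassay reproducibility.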

Structure (SMILES)	IC50 [1]	IC50 [2]	logP [3]	IC50 [4]
COC(=O)c1ccc(OC(=O)c2ccc3c(c2)CCC2=C(C)C(=O)CCN23)cc1	121 nM	120 nM	4.86	
CC1=C2CCc3cc(C#Cc4ccccc4)ccc3N2CCC1=O	8.75 nM	8.71 nM	5.49	
CC1=C2CCc3cc(-c4ccco4)ccc3N2CCC1=O	133 nM	132 nM	4.12	
CC1=C2CCc3cc(OCc4ccccc4)ccc3N2CCC1=O	111 nM	112 nM	4.64	
CC1=C2CCc3cc(OCc4ccccc4Cl)ccc3N2CCC1=O	194 nM	195 nM	5.35	
Cc1ccc2c(c1)CCC1=CC(=O)CCN12			2.83	
O=C1C=C2CCc3ccccc3N2CC1			2.33	
CC1=C2CCc3ccccc3N2CCC1=O			2.85	
CC(C)(C)NC(=O)[C@H]1CC[C@H]2[C@@H]3CC[C@H]4NC(=O)C=C[C@]4(C)[C@H]3CC[C@]12C [FINASTERIDE]				21 nM
CC1=C2CCc3cc(/C=C/c4ccccc4)ccc3N2CCC1=O	380 nM	380 nM	5.54	
CC1=C2CCc3cc(-c4cccs4)ccc3N2CCC1=O	79 nM	79.4 nM	4.62	
O=C1C=C2CCc3cc(Cl)ccc3N2CC1			3.22	
CC1=C2CCc3cc(-c4cccnc4)ccc3N2CCC1=O	170 nM	170 nM	3.35	
CC1=C2CCc3cc(C(=O)Oc4ccc(C(C)(C)C)cc4)ccc3N2CCC1=O	560 nM	562 nM	6.47	
CC1=C2CCc3cc(OCc4ccc(Cl)cc4)ccc3N2CCC1=O	92.9 nM	93.3 nM	5.35	
CC1=C2CCc3cc(OCc4ccc(C(F)(F)F)cc4C(F)(F)F)ccc3N2CCC1=O	149 nM	148 nM	6.41	
CC1=C2CCc3cc(OCc4cccc(Cl)c4)ccc3N2CCC1=O	93 nM	93.3 nM	5.35	
CC1=C2CCc3cc(OCc4cc(C(F)(F)F)ccc4C(F)(F)F)ccc3N2CCC1=O	393 nM	389 nM	6.41	
CC1=C2CCc3cc(-c4ccccc4)ccc3N2CCC1=O	128 nM	129 nM	4.74	
CC1=C2CCc3cc(OCc4ccc(C(F)(F)F)cc4)ccc3N2CCC1=O	83.7 nM	83.2 nM	5.52	
CC1=C2CCc3cc(/C=C\c4ccccc4)ccc3N2CCC1=O	14.2 nM	14.1 nM	5.54	
COC(=O)c1cccc(OC(=O)c2ccc3c(c2)CCC2=C(C)C(=O)CCN23)c1	965 nM	955 nM	4.86	

The remaining lines, values ahead:

IC50 [1]	IC50 [2]	logP [3]	IC50 [4]	Structure (SMILES)
1050 nM	1050 nM	4.05		CC1=C2CCc3cc(C(=O)Oc4ccc(C)cc4)ccc3N2CCC1=O
14 nM	14.1 nM	3.88		CCc1ccc2c(c1)CCC1=C(C)C(=O)CCN12
942 nM	933 nM	4.64		CC1=C2CCc3cc(C(=O)Oc4ccccc4)ccc3N2CCC1=O
21.6 nM	21.4 nM	3.57		C=Cc1ccc2c(c1)CCC1=C(C)C(=O)CCN12
117 nM	117 nM	3.13		COC(=O)c1ccc2c(c1)CCC1=C(C)C(=O)CCN12
178 nM	182 nM	2.87		COc1ccc2c(c1)CCC1=C(C)C(=O)CCN12
221 nM	219 nM	3.66		CCOC(=O)c1ccc2c(c1)CCC1=C(C)C(=O)CCN12
1000 nM	1000 nM	4.37		CC1=C2CCc3cc(C(=O)OC(C)(C)C)ccc3N2CCC1=O
8.1 nM	8.13 nM	3.88		CC1=C2CCc3cc(Br)ccc3N2CCC1=O
5.8 nM	5.62 nM	3.73		CC1=C2CCc3cc(Cl)ccc3N2CCC1=O
		3.35		CC1=C2CCc3cc(C)ccc3N2CCC1=O
96.8 nM	97.7 nM	4.96		CC1=C2CCc3cc(C(=O)OCc4ccccc4)ccc3N2CCC1=O
731 nM	724 nM	3.97		CC1=C2CCc3cc(C(=O)OC(C)C)ccc3N2CCC1=O
